Most compounds without a hit are left out; they make up all but 9.6% or so of the library.
PMI act hi M6P – activators of human phosphomannose isomerase at near-saturating mannose 6-phosphate; coupled PMI enzyme assay, resazurin fluorescence, 20 min; stronger effect = higher value; 1 = untreated enzyme, 0 = substrate-free blank; actives 0.34% (n = 190,000); P34949; AID 1216; activation factor at 20 µM;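 active = activation factor of 2 or more at 20 µM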
Target sequence (P34949 whole entry, looked up): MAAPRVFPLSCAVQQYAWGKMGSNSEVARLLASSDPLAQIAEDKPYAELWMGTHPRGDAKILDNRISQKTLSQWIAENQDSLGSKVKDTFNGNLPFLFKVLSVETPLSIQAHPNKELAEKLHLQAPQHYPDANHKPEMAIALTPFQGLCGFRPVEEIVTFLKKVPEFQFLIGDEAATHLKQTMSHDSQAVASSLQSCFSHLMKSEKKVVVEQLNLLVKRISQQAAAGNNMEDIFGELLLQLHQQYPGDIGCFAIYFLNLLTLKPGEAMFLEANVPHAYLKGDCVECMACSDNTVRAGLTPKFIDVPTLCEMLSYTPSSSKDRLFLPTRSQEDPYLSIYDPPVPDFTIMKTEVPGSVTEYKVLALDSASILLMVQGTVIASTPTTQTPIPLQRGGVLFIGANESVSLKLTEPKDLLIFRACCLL
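test system = human PMI in coupled enzyme assay | medium = HEPES-buffered pH 7.4 with magnesium and detergent | also added = 1.0 mM mannose-6-phosphate substrate with 0.22 mM NADP+ | compound = 20 µM single dose | times = 20 min incubation at room temperature | measured by = resorufin fluorescence (Ex 544/Em 590 nm) from resazurin via diaphorase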
PMI activator – increases human mannose-6-phosphate isomerase activity | actives 0.005% (n = 190,000) | purified human PMI, coupled resazurin fluorescence, 20 min; stronger effect = higher value; 1 = vehicle control, 0 substrate-free wells | P34949 | activation factor at 20 µM | AID 1214;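 active = activation factor of 2 or more at 20 µM, relative to plate controls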
L major viab – reduces viability of Leishmania major promastigotes; resazurin fluorescence viability; inhibition, % at 10 µM; actives 9% (n = 200,000); in the data active = inhibition above about 50%;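 also: promastigotes grown with compound for 44 hours at 28 °C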
bCat KO growth – beta-catenin-lacking colon tumor cell growth suppression; AID 818; viability, % at 10 µM; actives 1.5% (n = 140,000); HCT116 beta-catenin knockout viability, CellTiter-Glo, 60 h; stronger effect = lower value;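 active = viability at or under a set limit, the compound median less 4 SD, cut at about 6% in these data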;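 also: 0% = Hyamine 1622 control at 20 µM and 100% = untreated cell control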
HCT116 PTEN-null – PTEN-deleted cell growth suppression | viability, % at 10 µM | HCT116 PTEN-null viability, CellTiter-Glo, 60 h; stronger effect = lower value | actives 1.2% (n = 140,000) | AID 827;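 active = viability at or below a set limit, 4 SD under the median of all tested compounds, cut at about 3.7% in these data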;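 also: PTEN knockout HCT116 line with beta catenin targeted HCT116 as companion control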
* = called active by the depositor; / = no result given.

SMILES	PMI act hi M6P	PMI activator	L major viab	bCat KO growth	HCT116 PTEN-null
Cc1ccccc1-c1nn(-c2ccc(F)cc2F)cc1CNCCN(C)C	0.9	0.8	74*	/	/
Cc1ccc(C(=O)CC2C(=O)N(c3ccccc3)C(=S)N2c2ccccc2)cc1 (stereo unspecified)	0.9	0.8	59*	82	84
Cc1cc(C(=O)Nc2cccc3cccnc23)ccc1[N+](=O)[O-]	1	1	-5	/	/
COC(=O)C1=C(C)N=C2SCCC(=O)N2C1/C=C/c1ccccc1 (stereo unspecified)	0.9	0.8	-3	100	92
CCC1(C)CC2(CCCN(CCC(=O)c3ccccc3)C2)CCO1 (stereo unspecified)	1.1	1.2	69*	/	/
Cc1cc(C(=O)CN2CCCCC2)c(C)n1-c1ccc(F)cc1	0.9	0.9	12	84	93
COc1ccc([N+](=O)[O-])cc1NC(=O)CC(c1ccccc1)c1ccccc1	0.9	0.9	2	75	69
CC(C)(C)C1CCC(=NNC(=O)CN(c2ccccc2)S(=O)(=O)c2ccccc2[N+](=O)[O-])CC1 (stereo unspecified)	1	1	-4	88	109
CN(C)C(=O)c1ccc2c(c1[N+](=O)[O-])C(=O)c1ccccc1C2=O	1.2	1.5	33	2.0*	1.7*
CCC1Oc2ccccc2N(CC(=O)NCc2ccco2)C1=O (stereo unspecified)	0.9	0.9	-6	/	/
O=c1oc2ccccc2cc1-c1csc(Nc2nc3c(F)cccc3s2)n1	1	1	6	5.1*	2.5*
O=C(/C=C/c1cccc(Cl)c1)N1CCC(Cc2ccccc2)CC1	1	0.9	50*	91	90
CCOC(=O)N1CCC(n2c(SCC(=O)c3ccccc3)nc3ccsc3c2=O)CC1	1.1	1.1	1	86	86
NNC(=O)CNC(=O)c1cccc(Br)c1	0.9	0.9	-3	105	107
CCC(=O)N1CCN(c2ccccc2NC(=S)NC(=O)c2cccc([N+](=O)[O-])c2)CC1	0.9	0.9	61*	/	/
Cc1cc(C)c2[nH]c(=O)c(C(c3nnnn3C(C)(C)C)N(Cc3ccco3)CC3CCCO3)cc2c1 (stereo unspecified)	1.3	1.2	45	32	27
Cc1ccc(OCc2nnc(SCC(=O)Nc3ccc4c(c3)OCCO4)n2Cc2ccco2)cc1	1	1.1	96*	86	81
CCSc1nnc(-c2ccc(C)cc2)c2ccccc12	1	1.1	14	74	73
CCN(CC)c1ccc(/C=C(\C#N)c2nc(-c3cccs3)c(NC(C)=O)s2)cc1	0.7	0.8	10	48	50
CCOc1ccc(OCCOCCOc2c(Cl)cccc2Cl)cc1	/	/	60*	/	/
Cc1cc(=O)[nH]c(N/N=C/c2ccccc2C(F)(F)F)n1	0.9	1	1	/	/
COc1ccc(NC(=S)NCc2ccc3c(c2)OCO3)cc1	1	1	-2	/	/
COc1ccc(-n2nc([N+](=O)[O-])c(=NC3CCN(Cc4ccccc4)CC3)n2O)cc1	0.9	1	46	/	/
Cc1cc(N2CCN(C(c3ccccc3)c3ccccc3)CC2)n2ncnc2n1	0.9	0.8	0	92	98
CCOc1ccc(CSC2=NCCN2)cc1[N+](=O)[O-]	1	1.1	9	17	21
SMILES	PMI act hi M6P	PMI activator	L major viab	bCat KO growth	HCT116 PTEN-null
CCC(=O)Nc1cccc(-n2nnnc2SCC(=O)c2ccc(C)c(C)c2)c1	0.9	0.8	99*	59	66
COc1cc(/C=N\NC(=O)c2ccc(Cn3nc([N+](=O)[O-])c(Cl)c3C)o2)ccc1O	1	1	18	93	89
CCCCNc1nc(=S)[nH]c2cc(OC)c(OC)cc12	1	1	26	81	73
O=[N+]([O-])/C=C/c1cn(Cc2ccc(F)cc2)c2ccccc12	1	0.9	99*	1.9*	1.4*
CC(C)Oc1ccc(CNC2CCOC(C)(C)C2)cc1 (stereo unspecified)	1.1	1	86*	104	100
CC1=CC(C)(C)N2C(=O)C3(C(C#N)=C(N)Oc4cc(C)oc(=O)c43)c3cc(C)cc1c32 (stereo unspecified)	/	/	91*	/	/
COC(=O)CNc1nc(-c2cccnc2)nc2ccccc12	1	1	9	96	104
CCN1C(=O)S/C(=C/c2ccc(Sc3nc4ccccc4[nH]3)o2)C1=O	0.8	0.4	-3	58	67
O=[N+]([O-])c1ccc(/C=N/n2c(CO)nc3ccccc32)s1	1	1	100*	12	7
CC(c1ccccc1C(O)c1ccccc1)N(C)C (stereo unspecified)	1.1	1	-2	92	100
COc1ccc(CCNC2CC(C)N(C)CC2C)cc1OC (stereo unspecified)	1	1	69*	94	94
COCc1cc(CN2CCN(C)CC2)c(O)c2ncccc12	0.6	0.6	100*	69	81
Cc1ccc(C(=O)Nc2ccc(C)c(S(=O)(=O)Nc3ccccc3Cl)c2)s1	0.9	0.8	84*	73	82
Cc1ccc(S(=O)(=O)N/N=C2/CCCCC2C2CCCCC2)cc1[N+](=O)[O-] (stereo unspecified)	1.1	1	-3	83	89
O=C(CNc1ccccc1)N/N=C/c1c[nH]c2ccccc12	0.9	0.9	-2	62	55
Cc1ccc(CC2SC(=Nc3ccccc3)N(c3ccccc3)C2=O)cc1 (stereo unspecified)	0.9	0.9	53*	83	70
COC(=O)/C(=C\c1ccc([N+](=O)[O-])o1)NC(=O)c1ccccc1	1.4	1.2	95*	69	63
Cc1cc(C)c2cc(CN(CCO)C(=O)Nc3ccc(F)cc3)c(=O)[nH]c2c1	0.9	0.9	-2	93	89
Cc1ccc(NC(=S)N2CCN(Cc3ccccc3)CC2)cc1	1	1	-2	/	/
Cc1ccc(/C=N/N2CCOCC2)s1	1	1.1	-1	/	/
CC1CCc2c(C(=O)N3CCN(S(=O)(=O)c4cccs4)CC3)csc2C1 (stereo unspecified)	0.9	0.8	16	87	79
O=C(Nc1ccc(O)cc1)c1ccc2c(c1)C(=O)N(Cc1ccco1)C2=O	0.9	1	61*	100	113
